Source: ChEMBL document CHEMBL2203175, “Discovery and optimization of sulfonyl acrylonitriles as selective, covalent inhibitors of protein phosphatase methylesterase-1” (J Med Chem, 2011)
The source made the active and inactive calls. No cut-off for these calls is given here.

Tests used:
[1] = target: T1, Protein phosphatase methylesterase 1 (Homo sapiens) (UniProt Q9Y570); experiment: Inhibition of PME1 overexpressed in HEK293T cells assessed as increase in methylated PP2A level at 20 uM after 1 hr by Western blot analysis; assay type: cell-based; conditions: HEK-293T
T1 sequence (whole entry): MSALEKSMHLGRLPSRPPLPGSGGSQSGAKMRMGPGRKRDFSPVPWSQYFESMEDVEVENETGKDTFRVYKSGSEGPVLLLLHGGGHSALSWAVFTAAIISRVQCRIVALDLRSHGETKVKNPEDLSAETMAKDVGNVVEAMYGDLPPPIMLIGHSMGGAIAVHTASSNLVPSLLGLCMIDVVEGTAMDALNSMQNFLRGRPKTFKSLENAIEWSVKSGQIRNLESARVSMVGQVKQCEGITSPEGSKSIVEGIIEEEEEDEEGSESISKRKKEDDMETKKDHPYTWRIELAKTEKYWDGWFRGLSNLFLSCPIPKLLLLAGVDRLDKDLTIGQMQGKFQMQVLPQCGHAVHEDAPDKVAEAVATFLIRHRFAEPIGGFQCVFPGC
Procedure, shortened: (§1)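 HEK 293T cells, either stably overexpressing PME-1 or untransfected, treated in medium for 1 h at 37 °C. Total cell extract (2 mg/mL) run on reducing SDS-PAGE (10%) and blotted with demethylated-specific (4b7), methylated-specific (2A10) and total PP2A antibodies, imaged by infrared fluorescence. Mean ± SEM, n = 3, compared against DMSO-treated cells.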

[2] = target: T1, Protein phosphatase methylesterase 1 (Homo sapiens); experiment: Inhibition of PME1 overexpressed in HEK293T cells assessed as reduction in demethylated PP2A level at 20 uM after 1 hr by Western blot analysis relative to control; assay type: cell-based; conditions: HEK-293T; procedure, shortened: as §1
[3] = target: Testis-expressed protein 30 (Homo sapiens) (UniProt Q5JUR7); experiment: Inhibition of C13orf27 binding to FP-biotin in [12C][14N]-lysine, arginine and [13C6][15N2]-lysine, arginine labeled HEK293T cells at 20 uM after 1 hr by isotopic activity-based protein profiling-MudPIT assay; assay type: cell-based; conditions: HEK-293T
Sequence of Testis-expressed protein 30 (Homo sapiens) (Q5JUR7 whole entry): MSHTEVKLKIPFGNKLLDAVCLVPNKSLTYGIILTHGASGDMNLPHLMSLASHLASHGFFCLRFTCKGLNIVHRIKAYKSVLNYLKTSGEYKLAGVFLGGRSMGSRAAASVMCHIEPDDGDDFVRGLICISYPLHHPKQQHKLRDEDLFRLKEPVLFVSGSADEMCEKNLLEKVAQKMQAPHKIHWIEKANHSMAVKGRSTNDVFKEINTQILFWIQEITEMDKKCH
Procedure, shortened: (§2)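 SILAC HEK 293T: light cells (12C14N-Lys/Arg) treated with compound, heavy cells (13C6 15N2-Lys/Arg) with DMSO, 1 h at 37 °C. Proteomes were mixed 1:1 (0.5 mg each) and labeled with FP-biotin (5 μM, 1 h, 25 °C), then streptavidin-enriched, digested on bead with trypsin, and run by MudPIT. Light/heavy ratios were normalized to a DMSO/DMSO control. Only SHs with ≥2 quantifiable peptides were kept; mean ± SEM across peptides.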

[4] = target: Prolyl endopeptidase-like (Homo sapiens) (UniProt Q4J6C6); experiment: Inhibition of PREPL binding to FP-biotin in [12C][14N]-lysine, arginine and [13C6][15N2]-lysine, arginine labeled HEK293T cells at 20 uM after 1 hr by isotopic activity-based protein profiling-MudPIT assay; assay type: cell-based; conditions: HEK-293T; procedure, shortened: as §2
Sequence of Prolyl endopeptidase-like (Homo sapiens) (Q4J6C6 whole entry, the tested form may be a part): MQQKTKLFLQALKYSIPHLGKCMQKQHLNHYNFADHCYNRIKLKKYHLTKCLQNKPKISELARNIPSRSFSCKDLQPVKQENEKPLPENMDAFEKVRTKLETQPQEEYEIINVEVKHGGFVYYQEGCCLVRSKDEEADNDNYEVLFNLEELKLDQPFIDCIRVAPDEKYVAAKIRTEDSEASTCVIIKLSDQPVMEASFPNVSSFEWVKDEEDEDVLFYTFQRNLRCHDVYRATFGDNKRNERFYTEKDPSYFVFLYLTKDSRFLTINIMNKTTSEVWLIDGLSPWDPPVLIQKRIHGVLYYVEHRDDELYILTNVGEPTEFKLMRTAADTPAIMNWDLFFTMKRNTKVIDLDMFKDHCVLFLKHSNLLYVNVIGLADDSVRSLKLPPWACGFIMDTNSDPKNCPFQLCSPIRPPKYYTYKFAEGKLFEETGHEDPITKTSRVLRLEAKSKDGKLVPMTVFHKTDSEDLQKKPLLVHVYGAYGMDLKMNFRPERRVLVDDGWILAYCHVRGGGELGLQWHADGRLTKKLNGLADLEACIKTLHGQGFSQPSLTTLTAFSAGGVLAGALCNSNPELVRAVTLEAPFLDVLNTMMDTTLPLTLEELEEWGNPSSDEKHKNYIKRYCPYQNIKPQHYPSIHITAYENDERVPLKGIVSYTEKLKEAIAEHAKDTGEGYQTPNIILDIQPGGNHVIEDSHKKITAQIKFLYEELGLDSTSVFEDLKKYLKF

[5] = target: Patatin-like phospholipase domain-containing protein 6 (Homo sapiens) (UniProt Q8IY17); experiment: Inhibition of PNPLA6 binding to FP-biotin in [12C][14N]-lysine, arginine and [13C6][15N2]-lysine, arginine labeled HEK293T cells at 20 uM after 1 hr by isotopic activity-based protein profiling-MudPIT assay; assay type: cell-based; conditions: HEK-293T; procedure, shortened: as §2
Sequence of Patatin-like phospholipase domain-containing protein 6 (Homo sapiens) (Q8IY17 whole entry, the tested form may be a part): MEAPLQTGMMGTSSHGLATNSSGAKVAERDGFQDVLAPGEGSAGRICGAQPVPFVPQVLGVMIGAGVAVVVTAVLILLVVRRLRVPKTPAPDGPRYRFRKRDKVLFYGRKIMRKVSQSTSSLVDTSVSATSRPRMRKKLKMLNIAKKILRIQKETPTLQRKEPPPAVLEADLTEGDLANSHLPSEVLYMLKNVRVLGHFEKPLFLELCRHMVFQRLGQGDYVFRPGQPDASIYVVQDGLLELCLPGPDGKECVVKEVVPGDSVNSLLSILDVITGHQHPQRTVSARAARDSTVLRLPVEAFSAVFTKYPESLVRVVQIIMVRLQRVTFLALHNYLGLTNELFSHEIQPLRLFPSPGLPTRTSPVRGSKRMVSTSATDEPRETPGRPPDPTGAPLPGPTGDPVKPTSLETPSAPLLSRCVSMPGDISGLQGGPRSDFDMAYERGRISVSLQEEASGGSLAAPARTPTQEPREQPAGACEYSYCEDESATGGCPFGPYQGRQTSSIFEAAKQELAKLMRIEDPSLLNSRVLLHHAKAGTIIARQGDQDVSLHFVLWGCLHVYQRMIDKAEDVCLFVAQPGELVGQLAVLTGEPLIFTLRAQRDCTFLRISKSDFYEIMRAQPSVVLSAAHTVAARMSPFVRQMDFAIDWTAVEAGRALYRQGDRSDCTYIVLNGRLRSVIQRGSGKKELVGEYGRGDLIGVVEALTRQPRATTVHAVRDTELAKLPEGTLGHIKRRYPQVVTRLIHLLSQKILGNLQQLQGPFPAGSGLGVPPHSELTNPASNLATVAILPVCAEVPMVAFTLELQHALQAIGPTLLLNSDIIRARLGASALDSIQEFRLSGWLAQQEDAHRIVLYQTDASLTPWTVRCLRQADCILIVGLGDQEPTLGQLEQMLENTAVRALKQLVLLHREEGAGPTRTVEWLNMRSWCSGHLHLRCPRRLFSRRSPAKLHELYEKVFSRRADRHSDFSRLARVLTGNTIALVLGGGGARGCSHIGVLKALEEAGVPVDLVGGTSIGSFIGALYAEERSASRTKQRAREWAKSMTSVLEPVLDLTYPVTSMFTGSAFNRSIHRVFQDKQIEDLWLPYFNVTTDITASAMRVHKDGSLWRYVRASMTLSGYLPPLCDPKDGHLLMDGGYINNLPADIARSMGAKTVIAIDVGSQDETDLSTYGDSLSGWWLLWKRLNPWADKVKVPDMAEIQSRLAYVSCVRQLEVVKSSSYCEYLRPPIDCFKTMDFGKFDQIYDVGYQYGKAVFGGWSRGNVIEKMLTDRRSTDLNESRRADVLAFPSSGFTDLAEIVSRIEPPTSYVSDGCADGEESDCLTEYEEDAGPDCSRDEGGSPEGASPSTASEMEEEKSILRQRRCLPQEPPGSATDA

[6] = target: Phosphatidylserine lipase ABHD16A (Homo sapiens) (UniProt O95870); experiment: Inhibition of BAT5 binding to FP-biotin in [12C][14N]-lysine, arginine and [13C6][15N2]-lysine, arginine labeled HEK293T cells at 20 uM after 1 hr by isotopic activity-based protein profiling-MudPIT assay; assay type: cell-based; conditions: HEK-293T; procedure, shortened: as §2
[7] = target: Platelet-activating factor acetylhydrolase IB subunit alpha1 (Homo sapiens) (UniProt Q15102); experiment: Inhibition of PAFAH1B3 binding to FP-biotin in [12C][14N]-lysine, arginine and [13C6][15N2]-lysine, arginine labeled HEK293T cells at 20 uM after 1 hr by isotopic activity-based protein profiling-MudPIT assay; assay type: cell-based; conditions: HEK-293T; procedure, shortened: as §2
Sequence of Platelet-activating factor acetylhydrolase IB subunit alpha1 (Homo sapiens) (Q15102 whole entry): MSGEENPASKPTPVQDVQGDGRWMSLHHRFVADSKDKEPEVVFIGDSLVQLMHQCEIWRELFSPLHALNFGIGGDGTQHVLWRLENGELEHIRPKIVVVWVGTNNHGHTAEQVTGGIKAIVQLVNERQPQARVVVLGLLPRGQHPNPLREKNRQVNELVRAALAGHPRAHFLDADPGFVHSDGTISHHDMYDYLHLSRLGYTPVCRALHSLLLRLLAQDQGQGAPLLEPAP

[8] = target: Cytosolic phospholipase A2 (Homo sapiens) (UniProt P47712); experiment: Inhibition of PLA2G4A binding to FP-biotin in [12C][14N]-lysine, arginine and [13C6][15N2]-lysine, arginine labeled HEK293T cells at 20 uM after 1 hr by isotopic activity-based protein profiling-MudPIT assay; assay type: cell-based; conditions: HEK-293T; procedure, shortened: as §2
Sequence of Cytosolic phospholipase A2 (Homo sapiens) (P47712 whole entry): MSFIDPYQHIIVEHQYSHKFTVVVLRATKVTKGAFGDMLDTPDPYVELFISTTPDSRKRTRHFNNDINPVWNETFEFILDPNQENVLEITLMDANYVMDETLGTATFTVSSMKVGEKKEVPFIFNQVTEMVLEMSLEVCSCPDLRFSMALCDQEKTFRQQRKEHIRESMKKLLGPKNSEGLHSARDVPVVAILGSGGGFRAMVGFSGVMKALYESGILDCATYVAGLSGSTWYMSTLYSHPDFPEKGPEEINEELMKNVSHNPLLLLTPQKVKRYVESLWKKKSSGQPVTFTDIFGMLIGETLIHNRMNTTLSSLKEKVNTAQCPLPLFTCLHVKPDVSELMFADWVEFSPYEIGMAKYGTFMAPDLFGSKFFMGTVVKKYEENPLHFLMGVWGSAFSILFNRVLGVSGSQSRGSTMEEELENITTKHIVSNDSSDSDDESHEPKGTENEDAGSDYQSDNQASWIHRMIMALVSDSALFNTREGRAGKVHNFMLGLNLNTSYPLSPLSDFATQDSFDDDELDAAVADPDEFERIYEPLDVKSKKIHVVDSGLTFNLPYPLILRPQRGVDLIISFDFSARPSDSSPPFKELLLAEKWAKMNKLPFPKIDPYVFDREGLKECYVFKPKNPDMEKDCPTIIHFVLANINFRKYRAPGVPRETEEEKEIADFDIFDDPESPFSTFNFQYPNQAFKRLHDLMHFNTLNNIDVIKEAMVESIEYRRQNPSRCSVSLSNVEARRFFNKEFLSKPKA

[9] = target: Dipeptidyl peptidase 8 (Homo sapiens) (UniProt Q6V1X1); experiment: Inhibition of DPP8 binding to FP-biotin in [12C][14N]-lysine, arginine and [13C6][15N2]-lysine, arginine labeled HEK293T cells at 20 uM after 1 hr by isotopic activity-based protein profiling-MudPIT assay; assay type: cell-based; conditions: HEK-293T; procedure, shortened: as §2
Sequence of Dipeptidyl peptidase 8 (Homo sapiens) (Q6V1X1 whole entry, looked up, the tested form may be a part): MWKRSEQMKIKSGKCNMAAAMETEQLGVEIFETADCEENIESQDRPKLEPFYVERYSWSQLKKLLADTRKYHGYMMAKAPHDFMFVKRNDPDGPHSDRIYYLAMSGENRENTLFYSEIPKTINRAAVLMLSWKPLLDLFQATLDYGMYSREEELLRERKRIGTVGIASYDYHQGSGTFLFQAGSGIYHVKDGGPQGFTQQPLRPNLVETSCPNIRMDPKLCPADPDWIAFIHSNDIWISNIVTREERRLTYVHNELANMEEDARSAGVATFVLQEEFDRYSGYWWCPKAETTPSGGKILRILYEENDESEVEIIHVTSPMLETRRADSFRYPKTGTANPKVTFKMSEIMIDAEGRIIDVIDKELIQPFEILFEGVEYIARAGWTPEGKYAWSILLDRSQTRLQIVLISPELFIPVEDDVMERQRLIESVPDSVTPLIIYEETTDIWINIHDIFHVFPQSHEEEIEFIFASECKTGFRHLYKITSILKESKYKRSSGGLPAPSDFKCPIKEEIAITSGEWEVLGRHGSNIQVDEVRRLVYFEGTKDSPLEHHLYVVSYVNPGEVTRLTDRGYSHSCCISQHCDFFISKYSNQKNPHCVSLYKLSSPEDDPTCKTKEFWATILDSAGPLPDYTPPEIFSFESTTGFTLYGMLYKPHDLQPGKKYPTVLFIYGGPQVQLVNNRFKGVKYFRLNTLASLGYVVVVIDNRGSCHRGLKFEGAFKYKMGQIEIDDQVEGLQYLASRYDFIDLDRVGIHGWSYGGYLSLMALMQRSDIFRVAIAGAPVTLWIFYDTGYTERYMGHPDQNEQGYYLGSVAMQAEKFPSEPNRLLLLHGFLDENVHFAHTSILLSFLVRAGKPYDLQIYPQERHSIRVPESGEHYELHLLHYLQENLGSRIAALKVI

[10] = target: Alpha/beta hydrolase domain-containing protein 17B (Homo sapiens) (UniProt Q5VST6); experiment: Inhibition of FAM108B1 binding to FP-biotin in [12C][14N]-lysine, arginine and [13C6][15N2]-lysine, arginine labeled HEK293T cells at 20 uM after 1 hr by isotopic activity-based protein profiling-MudPIT assay; assay type: cell-based; conditions: HEK-293T; procedure, shortened: as §2
Sequence of Alpha/beta hydrolase domain-containing protein 17B (Homo sapiens) (Q5VST6 whole entry, the tested form may be a part): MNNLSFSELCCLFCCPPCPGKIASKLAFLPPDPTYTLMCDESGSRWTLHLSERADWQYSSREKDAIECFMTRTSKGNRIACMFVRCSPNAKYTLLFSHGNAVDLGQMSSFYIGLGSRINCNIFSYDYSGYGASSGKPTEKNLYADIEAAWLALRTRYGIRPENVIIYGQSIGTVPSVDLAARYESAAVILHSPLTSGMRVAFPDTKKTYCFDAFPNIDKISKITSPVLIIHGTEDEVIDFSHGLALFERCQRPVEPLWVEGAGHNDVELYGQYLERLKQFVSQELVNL

[11] = target: Platelet-activating factor acetylhydrolase IB subunit alpha2 (Homo sapiens) (UniProt P68402); experiment: Inhibition of PAFAH1B2 binding to FP-biotin in [12C][14N]-lysine, arginine and [13C6][15N2]-lysine, arginine labeled HEK293T cells at 20 uM after 1 hr by isotopic activity-based protein profiling-MudPIT assay; assay type: cell-based; conditions: HEK-293T; procedure, shortened: as §2
Sequence of Platelet-activating factor acetylhydrolase IB subunit alpha2 (Homo sapiens) (P68402 whole entry): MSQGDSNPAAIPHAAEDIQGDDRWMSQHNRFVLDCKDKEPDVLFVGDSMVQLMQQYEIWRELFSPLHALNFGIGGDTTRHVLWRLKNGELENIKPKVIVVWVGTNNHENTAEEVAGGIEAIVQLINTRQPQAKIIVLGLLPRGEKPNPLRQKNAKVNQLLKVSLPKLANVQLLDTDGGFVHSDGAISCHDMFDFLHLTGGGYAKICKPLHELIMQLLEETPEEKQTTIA

[12] = target: Lysosomal Pro-X carboxypeptidase (Homo sapiens) (UniProt P42785); experiment: Inhibition of PRCP binding to FP-biotin in[12C][14N]-lysine, arginine and [13C6][15N2]-lysine, arginine labeled HEK293T cells at 20 uM after 1 hr by isotopic activity-based protein profiling-MudPIT assay; assay type: cell-based; conditions: HEK-293T; procedure, shortened: as §2
[13] = target: Prolyl endopeptidase (Homo sapiens) (UniProt P48147); experiment: Inhibition of PREP binding to FP-biotin in [12C][14N]-lysine, arginine and [13C6][15N2]-lysine, arginine labeled HEK293T cells at 20 uM after 1 hr by isotopic activity-based protein profiling-MudPIT assay; assay type: cell-based; conditions: HEK-293T; procedure, shortened: as §2
[14] = target: Lysosomal thioesterase PPT2 (Homo sapiens) (UniProt Q9UMR5); experiment: Inhibition of PPT2 binding to FP-biotin in [12C][14N]-lysine, arginine and [13C6][15N2]-lysine, arginine labeled HEK293T cells at 20 uM after 1 hr by isotopic activity-based protein profiling-MudPIT assay; assay type: cell-based; conditions: HEK-293T; procedure, shortened: as §2
Sequence of Lysosomal thioesterase PPT2 (Homo sapiens) (Q9UMR5 whole entry): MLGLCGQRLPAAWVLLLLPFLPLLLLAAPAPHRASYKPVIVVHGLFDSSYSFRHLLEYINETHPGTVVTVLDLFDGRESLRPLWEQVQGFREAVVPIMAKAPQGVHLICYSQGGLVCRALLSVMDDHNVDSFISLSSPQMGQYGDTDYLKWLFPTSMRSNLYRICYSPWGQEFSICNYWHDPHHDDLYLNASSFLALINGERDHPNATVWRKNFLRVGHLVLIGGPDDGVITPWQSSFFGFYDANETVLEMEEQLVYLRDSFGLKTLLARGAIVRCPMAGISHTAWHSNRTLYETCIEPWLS

[15] = target: Diacylglycerol lipase-beta (Homo sapiens) (UniProt Q8NCG7); experiment: Inhibition of DAGLB binding to FP-biotin in [12C][14N]-lysine, arginine and [13C6][15N2]-lysine, arginine labeled HEK293T cells at 20 uM after 1 hr by isotopic activity-based protein profiling-MudPIT assay; assay type: cell-based; conditions: HEK-293T; procedure, shortened: as §2
[16] = target: T1, Protein phosphatase methylesterase 1 (Homo sapiens); conditions: HEK-293T, 20 uM
[17] = target: T1, Protein phosphatase methylesterase 1 (Homo sapiens); conditions: HEK-293T, 20 uM; remark: listed apart in the source

inhibition [1]: Active
inhibition [2]: 80%
inhibition [3]: inactive
inhibition [4]: inactive
inhibition [5]: inactive
inhibition [6]: inactive
inhibition [7]: inactive
inhibition [8]: inactive
inhibition [9]: inactive
inhibition [10]: inactive
inhibition [11]: inactive
inhibition [12]: inactive
inhibition [13]: inactive
inhibition [14]: inactive
inhibition [15]: inactive
inhibition [16]: Active
inhibition [17]: Active
Structure (SMILES): N#C/C(=C\c1cccn1S(=O)(=O)c1cccc([N+](=O)[O-])c1)S(=O)(=O)c1ccc(F)cc1
